Source: PubChem
A selection: hits, their analogues and other compounds. The true share with any hit is near 3.7%.
KCNQ1 act: human KCNQ1 channel potentiation or activation | P51787 | CHO-K1 KCNQ1, thallium flux FluxOR fluorescence; hits give high values | B-score at 10 µM | 310,000 compounds, 0.35% hits | AID 2648;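 active = fluorescence ratio B-score, a plate-corrected score, at least three library SD, with initial intensity B-score within 5 SD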
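Assay system: stable KCNQ1 CHO-K1 line; medium: assay buffer, equal DMSO in all wells; timing: 90 min dye loading and 20 min compound exposure, both at room temperature; technique: kinetic FluxOR thallium fluorescence, 10-s 1-Hz baseline, 110-s post-stimulus read; read-out basis: B score of baseline-normalized fluorescence ratio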
Kir21 block: Kir2.1 (mouse) channel inhibition | HEK293-Kir2.1, FluxOR thallium flux fluorescence; hits give low values | B-score at 10 µM | 310,000 compounds, 0.85% hits | AID 1672;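 active = fluorescence ratio B-score at or below minus 3 SD of library scores, with starting-brightness B-score within 2 SD, cut at about -4.2 in these data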;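 also: channel flux triggered by added potassium and thallium sulfate stimulus; B-score of peak minus minimum fluorescence over baseline after thallium stimulus; more negative B-score means stronger Kir2.1 block with less thallium influx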
Target sequence (P35561 whole entry, looked up): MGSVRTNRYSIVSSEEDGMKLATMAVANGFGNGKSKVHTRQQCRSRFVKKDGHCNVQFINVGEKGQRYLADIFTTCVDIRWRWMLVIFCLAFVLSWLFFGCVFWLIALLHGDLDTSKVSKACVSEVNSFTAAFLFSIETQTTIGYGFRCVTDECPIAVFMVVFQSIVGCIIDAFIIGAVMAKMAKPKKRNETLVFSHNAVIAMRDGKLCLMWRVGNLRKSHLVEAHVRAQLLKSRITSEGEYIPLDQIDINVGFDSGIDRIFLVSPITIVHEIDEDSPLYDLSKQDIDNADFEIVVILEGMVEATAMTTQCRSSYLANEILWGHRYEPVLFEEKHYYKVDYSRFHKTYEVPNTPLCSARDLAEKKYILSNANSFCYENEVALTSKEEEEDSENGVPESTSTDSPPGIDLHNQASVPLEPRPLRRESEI
KCNQ1 block: blocks the human KCNQ1 potassium channel. P51787. B-score at 10 µM. AID 2642. 310,000 compounds, 1.3% hits. CHO-K1 KCNQ1, FluxOR thallium flux fluorescence; hits give high values;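 active = compounds whose thallium flux B-score, printed positive for inhibition, exceeds three library SD while starting fluorescence stays within three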;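 also: channel opened by potassium depolarization with thallium stimulus after 20 min compound exposure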
KCNK3 inh: human KCNK3 channel inhibition, primary screen; O14649; CHO-KCNK3 thallium flux, FluxOR fluorescence; hits give low values; B-score at 10 µM; 340,000 compounds, 0.84% hits;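 active = B-score under library mean minus 4 SD, starting fluorescence ratio at most library mean plus 5 SD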;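 also: more negative B-score means stronger inhibition of thallium flux through KCNK3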
KCNK9 block: blocks the human KCNK9 two-pore domain potassium channel. HEK293 KCNK9, FluxOR thallium flux fluorescence; hits give low values. Q9NPC2. B-score at 10 µM. 310,000 compounds, 1.2% hits;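 active = ratio B-score over 3 SD below the library mean, with starting fluorescence within 5 SD of its mean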;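 also: negative B-score means less thallium flux so channel inhibition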
hERG protect: compounds protecting human hERG from proarrhythmic drug block; CHO-hERG, FluxOR thallium flux, dofetilide IC70 present; activation (rescue from dofetilide block), less the hit threshold, % at 10 µM; 310,000 compounds, 0.51% hits; AID 1511;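 active = activation above the mean of controls blocked by dofetilide plus 5 SD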;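 also: thallium influx through hERG after potassium depolarization seen as dye fluorescence rise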
KCNK9 block conf: confirmation of human KCNK9 potassium channel inhibitors; 4,900 compounds, 43% hits; shares compounds with KCNK9 block; HEK293 KCNK9 cells, FluxOR thallium flux fluorescence; inhibition, % at 10 µM;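 active = thallium signal inhibited by more than 5 SD of the compound-free buffer control wells, on both duplicate plates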;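 also: 0% = assay buffer control wells without compound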
Kir21 sel: tests whether KCNK9 modulators also affect mouse Kir2.1; shares compounds with KCNK9 block; Kir2.1 cells, FluxOR thallium flux fluorescence; inhibition, % at 10 µM; 4,900 compounds, 4% hits; AID 492993;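 active = thallium signal drop more than 5 SD beyond the mean of the no-compound control wells, seen in both duplicate plates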;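 also: signal is fluorescence rise after thallium addition divided by baseline fluorescence; plate controls were assay buffer only for no effect and full block by chlorpromazine control for full effect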
KCNK9 uninduced: second counter-screen for KCNK9 modulators: effect in non-induced cells; shares compounds with KCNK9 block; non-induced KCNK9-HEK293, FluxOR thallium flux; inhibition, % at 10 µM; 4,900 compounds, 40% hits; AID 492997;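 active = thallium signal drop beyond 5 SD of the untreated control mean, on both duplicate plates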;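 also: plate controls were buffer only IC0 wells for no effect and SID17386958 at its maximal inhibitory level for full effect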
* = called active by the depositor; i = inactive; . = no result shown.

SMILES	KCNQ1 act	Kir21 block	KCNQ1 block	KCNK3 inh	KCNK9 block	hERG protect	KCNK9 block conf	Kir21 sel	KCNK9 uninduced
CSc1cccc(NC(=S)N2CCCN(Cc3ccc(F)cc3)C2)c1	i	-1.9	i	i	i	-18	.	.	.
CCCOc1c(Br)cc(C2C3=C(CCCC3=O)N(CC)C3=C2C(=O)CCC3)cc1OC	i	0.71	i	i	-8.5*	-9	i	i	31%*
CCC(=O)Nc1ccc(C(=O)NNC(=O)c2cccc(C)c2)cc1	i	-1.9	i	i	i	-2	.	.	.
COc1cccc(OCCNCc2ccccc2)c1	i	-0.91	i	i	i	-1	.	.	.
COc1ccc(NC(=O)Cc2nnc(SCC(=O)c3ccccc3)n2C)cc1	i	0.47	i	i	i	-6	.	.	.
COc1ccc(CNC(=O)CSCc2cnn(-c3ccccc3)c2-n2cccc2)cc1	i	-4.9*	i	i	i	-16	i	i	i
CC12C(=O)N(c3nccs3)C(=O)C1C1C=CC2C1 (configuration not stated)	i	0.16	i	i	i	-9	.	.	.
Cc1ccccc1-c1nc(CN2CCSCC2)c(C)o1	i	0.28	i	i	i	-12	.	.	.
C/C(=N\NC(=O)C(c1ccncc1)N1CCOCC1)c1ccc(Br)cc1 (configuration not stated)	i	0.09	i	i	i	-4	.	.	.
CC(C)(C)c1ccc(CN(Cc2ccco2)Cc2nnnn2C2CCCC2)cc1	i	-0.16	6*	i	-14*	-24	62%*	i	49%*
O=C(CSc1ncn[nH]1)N1N=C2/C(=C/c3ccccc3)CCCC2C1c1ccccc1 (configuration not stated)	i	-0.56	i	i	-12*	-9	52%*	i	33%*
COc1cccc(-c2ccc(NC(=O)C3CCCN(Cc4cnc(C)n4C)C3)cc2)c1 (configuration not stated)	i	-0.29	i	i	i	-20	.	.	.
COc1ccc(O)c(/C=N/Nc2nc(Nc3ccccc3)nc(-n3nc(C)cc3C)n2)c1	i	-0.76	10*	i	-12*	-15	46%*	i	i
Cc1ccc([N+](=O)[O-])c(OCCN2CCC(Cc3ccccc3)CC2)c1	i	-1.6	i	i	i	-29	i	i	i
O=C(NCCc1ccccc1)c1ccc2c(c1)OCCCO2	i	-0.69	i	i	i	-4	.	.	.
CCCNC(=O)c1onc(CSc2cccc(OC)c2)c1C(=O)NCCC	i	-0.66	i	i	i	-5	.	.	.
Cc1nc(NC(=O)c2ccccc2)sc1-c1csc(Nc2cccc(F)c2)n1	i	1.4	i	.	i	-7	.	.	.
COc1cccc(CNC(=O)C2CCN(S(=O)(=O)c3ccc(Br)s3)CC2)c1	i	-0.18	i	i	i	-9	.	.	.
COC(=O)c1ccc(-c2noc(CN(C)CCC3CCCCO3)n2)cc1 (configuration not stated)	i	-0.52	i	i	i	-5	i	i	i
O=C(O)C1CCN(S(=O)(=O)c2ccc(Cl)s2)CC1	.	.	.	i	.	.	.	.	.
CCN(CC)c1ccc(/C=N/N2CCN(Cc3ccccc3)CC2)cc1	i	0.16	i	i	i	-5	i	i	i
CC(=O)N1CCN(S(=O)(=O)c2cccc(C(=O)NCCc3ccc(Cl)cc3)c2)CC1	i	-0.44	i	i	i	-12	.	.	.
COC(=O)N/N=C/c1c(C)nn(-c2cccc(Cl)c2)c1Cl	i	-0.49	i	i	-8.3*	-6	42%*	i	28%*
O=C(C1CCC1)N1CCN(c2ccnc3cc(Cl)ccc23)CC1	i	1.8	i	i	i	-9	.	.	.
CC1(C)Cc2c(C#N)c(N3CCCC3)nc(-c3ccco3)c2CO1	i	0.39	i	i	i	-26	i	i	i
SMILES	KCNQ1 act	Kir21 block	KCNQ1 block	KCNK3 inh	KCNK9 block	hERG protect	KCNK9 block conf	Kir21 sel	KCNK9 uninduced
CCOC(=O)C1=C(CSc2nc3c(cc2C#N)CN(C)CC3)OC(N)=C(C#N)C1c1ccc(Cl)cc1 (configuration not stated)	i	0.38	i	i	i	-7	.	.	.
Cc1ccc(C(=O)C(C)OC(=O)CNS(=O)(=O)c2ccc(C)cc2)cc1 (configuration not stated)	.	.	.	i	.	.	.	.	.
COc1ccc(OC)c(S(=O)(=O)N2CCN(c3c(C)cccc3C)CC2)c1	i	1.8	i	i	-11*	-17	52%*	i	34%*
CCn1nnnc1SCC(=O)N1c2ccccc2Sc2ccccc21	i	-0.52	i	i	i	1	i	i	i
O=C(CCCCC(=O)Nc1ccccc1Cl)Nc1ccccc1Cl	i	1.2	i	i	i	-7	.	.	.
O=C(Nc1ccccc1C(F)(F)F)c1ccsc1	i	-0.03	i	i	i	-6	.	.	.
Cc1cccc(C)c1NC(=O)C(C)c1ccc(-c2ccccc2)c(F)c1 (configuration not stated)	i	-1.5	i	i	-10*	-1	47%*	i	46%*
Cc1cc(C(=O)Cn2nc(C(=O)O)c3ccccc3c2=O)c(C)n1-c1cccc(C(F)(F)F)c1	i	0.45	i	i	i	-8	i	i	i
Clc1ccc(OCCOCCN2CCCCC2)c(Br)c1	i	-2.1	i	i	i	-14	.	.	.
COc1cccc(/C=N/n2nnnc2N)c1OCC#N	i	-0.5	i	i	i	-9	.	.	.
O=C1CC(=O)N(CCc2ccccc2)C(=O)N1CCc1ccccc1	i	1.4	i	i	i	-12	i	i	i
CC(C)c1ccc(OCc2ccc(C(=O)N3CCN(c4ccccn4)CC3)cc2)cc1	i	-0.82	6*	i	i	-8	i	i	i
Cc1ccc(SCCN2CCC(NC(=O)OCc3ccccc3)CCC2=O)cc1 (configuration not stated)	i	-1.7	i	i	i	-12	i	i	i
